According to ChEMBL document CHEMBL1124216, “A novel class of potential central nervous system agents. 3-Phenyl-2-(1-piperazinyl)-5H-1-benzazepines” (1988):

Experiments:
Type in all cases: functional
[1] = test system: Mus musculus; test: Antireserpine activity (RES) of mice after peroral administration of 50 mg/kg of compound; Moderate inhibition (51-71%); conditions: route oral
[2] = test system: Mus musculus; test: Antiexploratory activity (EXPL) of mice determined by an antimex activity meter, 50 mg/kg of dose was administered perorally; Moderate inhibition (51-71%); conditions: route oral
[3] = test system: Mus musculus; test: Antimaximal electroshock seizure (MES) activity in mice after peroral administration of 100 mg/kg of compound; 3/5; conditions: route oral
[4] = test system: Mus musculus; test: Antipentylene tetrazole activity was determined in mice when administered perorally; conditions: po
Procedure, shortened: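 Groups of five male Std-ddY mice received compound orally in 0.5% tragacanth, then pentylenetetrazole 175 mg/kg ip. Blockade of the tonic extensor component scored as anticonvulsant. ED50 was the dose protecting 50% of animals (Litchfield-Wilcoxon).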

[5] = test system: Mus musculus; test: Antimaximal electroshock seizure activity was determined in mice when administered perorally; conditions: po
[6] = test system: Mus musculus; test: Antiexploratory activity (EXPL) of mice determined by an antimex activity meter,100 mg/kg of dose was administered perorally; Slight inhibition (31-50%)
[7] = test system: Mus musculus; test: Antitremorine activity(TRM) of mice after peroral administration of 100 mg/kg of compound; No inhibition; conditions: route oral
[8] = test system: Mus musculus; test: Antireserpine activity (RES) of mice after peroral administration of 100 mg/kg of compound; No inhibition; conditions: route oral
[9] = test system: Mus musculus; test: Antimaximal electroshock seizure (MES) activity in mice after peroral administration of 100 mg/kg of compound; 0/5; conditions: route oral
[10] = test system: Mus musculus; test: Antiexploratory activity (EXPL) of mice determined by an antimex activity meter, 50 mg/kg of dose was administered perorally; No inhibition; conditions: route oral
[11] = test system: Mus musculus; test: Antitremorine activity(TRM) of mice after peroral administration of 50 mg/kg of compound; No inhibition; conditions: route oral
[12] = test system: Mus musculus; test: Antimaximal electroshock seizure (MES) activity in mice after peroral administration of 100 mg/kg of compound; 2/5; conditions: route oral
[13] = test system: Mus musculus; test: Antiexploratory activity (EXPL) of mice determined by an antimex activity meter, 100 mg/kg of dose was administered perorally; No inhibition; conditions: route oral
[14] = test system: Mus musculus; test: Antiexploratory activity (EXPL) of mice determined by an antimex activity meter, 100 mg/kg of dose was administered perorally; Moderate inhibition (51-71%); conditions: route oral
[15] = test system: Mus musculus; test: Antireserpine activity (RES) of mice after peroral administration of 100 mg/kg of compound; Moderate inhibition (51-71%); conditions: route oral
[16] = test system: Mus musculus; test: Antitremorine activity(TRM) of mice after peroral administration of 100 mg/kg of compound; Slight inhibition (31-50%); conditions: route oral
[17] = test system: Canis familiaris; test: Inhibition of apomorphine induced emesis in dogs at 1 mg/kg of dose.; conditions: Canis lupus familiaris
Procedure, shortened: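 Beagle dogs (10-15 kg), groups of three, given compound po in a gelatin capsule; 2 h later apomorphine hydrochloride 0.3 mg/kg sc. Vomiting counted for 1 h; mean inhibition as percent of control. ED50 is the dose giving 50% inhibition of emesis, by Litchfield-Wilcoxon.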

[18] = test system: Mus musculus; test: 3,4 -Dihydroxy phenylacetic acid (DOPAC) levels in mouse brain at 10 mg/kg dose.
Procedure, shortened: (§1)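 Male Std-ddY mice, 20-25 g, dosed orally with compound in 0.5% aqueous tragacanth. DOPAC was measured fluorometrically after purification by column chromatography on Sephadex G-10 and QAE-Sephadex. Brains from five mice per compound were pooled for each determination.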

[19] = test system: Mus musculus; test: 3,4 -Dihydroxy phenylacetic acid (DOPAC) levels in mouse brain at 50 mg/kg dose.; procedure, shortened: as §1
[20] = test system: Mus musculus; test: The homovanillic acid (HVA) levels in mouse brain at 10 mg/kg of dose.
Procedure, shortened: (§2)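 Mice dosed orally in 0.5% aqueous tragacanth; brains of five mice per compound pooled. Homovanillic acid measured in brain extracts and reported as brain level.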

[21] = test system: Mus musculus; test: The homovanillic acid (HVA) levels in mouse brain at 50 mg/kg of dose.; procedure, shortened: as §2
[22] = test system: Mus musculus; test: Exploratory activity of mice determined by an antimex activity meter, 10 mg/kg of dose was administered perorally; conditions: route oral
[23] = test system: Mus musculus; test: Exploratory activity of mice determined by an antimex activity meter, 50 mg/kg of dose was administered perorally; conditions: Mus musculus, po
Procedure, shortened: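 Male Std-ddY mice (20-25 g), five per dose; compound in 0.5% aqueous tragacanth given orally. Two hours later each mouse placed in an Animex activity meter cage and locomotor activity counted for 3 min. Mean suppression expressed as percent inhibition of control; ED50 by Litchfield-Wilcoxon.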

[24] = test system: Mus musculus; test: Antireserpine activity (RES) of mice after peroral administration of 50 mg/kg of compound; Slight inhibition (31-50%); conditions: route oral
[25] = test system: Mus musculus; test: Antiexploratory activity (EXPL) of mice determined by an antimex activity meter, 50 mg/kg of dose was administered perorally; potent inhibition; conditions: route oral
[26] = test system: Mus musculus; test: Antiexploratory activity (EXPL) of mice determined by an antimex activity meter, 10 mg/kg of dose was administered perorally; No inhibition; conditions: route oral
[27] = test system: Mus musculus; test: Antimaximal electroshock seizure (MES) activity in mice after peroral administration of 10 mg/kg of compound; 0/5; conditions: route oral
[28] = test system: Mus musculus; test: Antimaximal electroshock seizure (MES) activity in mice after peroral administration of 100 mg/kg of compound; 4/5; conditions: route oral
[29] = test system: Mus musculus; test: Antiexploratory activity (EXPL) of mice determined by an antimex activity meter, 100 mg/kg of dose was administered perorally; Potent inhibition; conditions: route oral
[30] = test system: Mus musculus; test: Antitremorine activity(TRM) of mice after peroral administration of 100 mg/kg of compound; Moderate inhibition (51-71%); conditions: route oral
[31] = test system: Mus musculus; test: Antitreserpine activity(RES) of mice after peroral administration of 100 mg/kg of compound; Moderate inhibition (51-71%); conditions: route oral

CN1CCN(C2=Nc3ccccc3CC=C2c2ccc(O)cc2)CC1
inhibition in vivo at 50 mg/kg [1]: 51%
inhibition in vivo at 50 mg/kg [2]: 51%

Cc1ccc2c(c1)CC=C(c1ccccc1)C(N1CCN(CCO)CC1)=N2.O=C(O)/C=C/C(=O)O
Activity [3]: 3
ED50 [4]: 39.4 mg/kg
ED50 [5]: 103 mg/kg
Inhibition [6]: 31%
inhibition in vivo at 100 mg/kg [7]: < 30%
inhibition in vivo at 100 mg/kg [8]: < 30%

O=C(c1ccc(F)cc1)C1CCN(C2=Nc3ccccc3CC=C2c2ccc(Cl)cc2)CC1
Activity [9]: 0
inhibition in vivo at 50 mg/kg [10]: < 30%
inhibition in vivo at 50 mg/kg [11]: < 30%
inhibition in vivo at 100 mg/kg [8]: < 30%

CCN1CCN(C2=Nc3ccc(Br)cc3CC=C2c2ccc(Cl)cc2)CC1.O=C(O)/C=C/C(=O)O
Activity [12]: 2
inhibition in vivo at 100 mg/kg [13]: < 30%
inhibition in vivo at 100 mg/kg [7]: < 30%
inhibition in vivo at 100 mg/kg [8]: < 30%

CN1CCN(C2=Nc3ccccc3CC=C2c2ccccc2Cl)CC1.Cl.Cl
Activity [9]: 0
inhibition in vivo at 100 mg/kg [14]: 51%
inhibition in vivo at 100 mg/kg [15]: 51%
inhibition in vivo at 100 mg/kg [16]: 31%

CCN1CCN(C2=Nc3ccccc3CC=C2c2ccc(F)cc2)CC1.Cl.Cl
inhibition in vivo at 1 mg/kg [17]: 100%
Control [18]: 287%
Control [19]: 345%
Control [20]: 432%
Control [21]: 461%
inhibition in vivo at 10 mg/kg [22]: 10.6%
inhibition in vivo at 50 mg/kg [23]: 86.8%
inhibition in vivo at 50 mg/kg [24]: 31%
inhibition in vivo at 50 mg/kg [25]: > 71%
inhibition in vivo at 10 mg/kg [26]: < 30%

COc1ccc2c(c1)CC=C(c1ccccc1)C(N1CCN(C)CC1)=N2.Cl.Cl
Activity [27]: 0
Activity [28]: 4
inhibition in vivo at 100 mg/kg [29]: > 71%
inhibition in vivo at 10 mg/kg [26]: < 30%
inhibition in vivo at 100 mg/kg [30]: 51%
inhibition in vivo at 100 mg/kg [31]: 51%
